# ChEMBL document CHEMBL1799920, “Total synthesis and pharmacological characterization of solomonsterol A, a potent marine pregnane-X-receptor agonist endowed with anti-inflammatory activity” (J Med Chem, 2011)
# The source made the active and inactive calls. No cut-off for these calls is given here.
# What was measured:
# Mus musculus [1] = test: Antiinflammatory activity against trinitrobenzenesulfonic acid-induced colitis in human PXR expressing transgenic C57/BL6 mouse assessed as decrease in microscopic colon damage at 10 mg/kg, po qd administered 3 days before TNBS challenge measured after 7 days; format: functional, organism-based; set-up: dose 10 mg/kg; conditions: C57Bl/6
# How it was run: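 Microscopic colon damage in the prophylactic TNBS model in hPXR mice: oral 10 mg/kg daily, in DMSO/1% methylcellulose, from 3 days before intrarectal TNBS (0.5 mg/mouse in 50% ethanol). Colons were collected at day 4 post-TNBS, formalin-fixed, paraffin-embedded and H&E-stained, then graded blind on a 0–4 scale (leukocyte infiltration, vascular density, wall thickening, goblet cell loss). n = 6–7.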
# Mus musculus [2] = test: Antiinflammatory activity against trinitrobenzenesulfonic acid-induced colitis in human PXR expressing transgenic C57/BL6 mouse assessed as decrease in colonic myeloperoxidase activity at 10 mg/kg, po qd after 5 days using trimethylbenzidine as substrate by spectrophotometry; format: functional, organism-based; set-up: dose 10 mg/kg; conditions: C57Bl/6
# How it was run: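 Colon myeloperoxidase from TNBS-colitic hPXR mice given oral 10 mg/kg daily. Colon was lysed in T-PER and minced, then centrifuged at 10,000g for 15 min at 4 °C. After two freeze/thaw cycles, MPO in the homogenate was measured spectrophotometrically with TMB substrate and normalized to protein. Mean ± SE, 6–7 mice/group.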
# Mus musculus [3] = test: Antiinflammatory activity against trinitrobenzenesulfonic acid-induced colitis in human PXR expressing transgenic C57/BL6 mouse assessed as induction of CYP3A11 mRNA expression in colon at 10 mg/kg, po qd after 5 days by quantitative RT-PCR; format: functional, organism-based; set-up: dose 10 mg/kg; conditions: C57Bl/6
# How it was run: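 Cyp3A11 mRNA in colon of TNBS-colitic hPXR mice was measured by SYBR Green qPCR (50 ng template, 0.2 μM primers). Cycling was 95 °C for 2 min, then 40 cycles of 95/55/72 °C, with each reaction run in triplicate. Expression was calculated by ΔΔCT against GAPDH relative to untreated control. Mean ± SE, 5 mice/group.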
# Mus musculus [4] = test: Antiinflammatory activity against trinitrobenzenesulfonic acid-induced colitis in human PXR expressing transgenic C57/BL6 mouse assessed as decrease in TNF-alpha protein level in colon at 10 mg/kg, po qd after 5 days by ELISA; format: functional, organism-based; set-up: dose 10 mg/kg; conditions: C57Bl/6
# How it was run: (§1)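 TNFα and IL-10 were measured by ELISA in colon homogenates (T-PER lysis, 10,000g for 15 min at 4 °C) from TNBS-colitic hPXR mice. Mice were dosed orally at 10 mg/kg once daily in DMSO/1% methylcellulose, starting 3 days before intrarectal TNBS (0.5 mg/mouse). Values were normalized to protein; mean ± SE, 6–7 mice/group.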
# Mus musculus [5] = test: Antiinflammatory activity against trinitrobenzenesulfonic acid-induced colitis in human PXR expressing transgenic C57/BL6 mouse assessed as decrease in cellular infiltrate in colon at 10 mg/kg, po qd administered 3 days before TNBS challenge measured after 7 days; format: functional, organism-based; set-up: dose 10 mg/kg; conditions: C57Bl/6
# How it was run: (§2)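 TNBS colitis in male hPXR mice (human PXR on mouse PXR-null background). After a 16 h fast and light ketamine/xylazine i.p. anesthesia, mice received TNBS 0.5 mg/mouse in 50% ethanol intrarectally by catheter. Dosing was 10 mg/kg orally once daily, dissolved in DMSO and diluted in 1% methylcellulose, starting 3 days before TNBS. Colons were taken 4 days after TNBS and stained with H&E. n = 6–7.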
# Mus musculus [6] = test: Antiinflammatory activity against trinitrobenzenesulfonic acid-induced colitis in human PXR expressing transgenic C57/BL6 mouse assessed as decrease in thickness of colon at 10 mg/kg, po qd administered 3 days before TNBS challenge measured after 7 days; format: functional, organism-based; set-up: dose 10 mg/kg; conditions: C57Bl/6
# How it was run: (§3)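 hPXR male mice were fasted 16 h and given TNBS intrarectally (0.5 mg/mouse in 50% ethanol). Oral 10 mg/kg once daily (DMSO stock diluted in 1% methylcellulose) began 3 days before TNBS; vehicle controls received 1% methylcellulose. Four days after TNBS, colon macroscopic appearance was graded blind for induration, edema, thickness and mucosal hemorrhage. n = 6–7.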
# Mus musculus [7] = test: Antiinflammatory activity against trinitrobenzenesulfonic acid-induced colitis in human PXR expressing transgenic C57/BL6 mouse assessed as increase in TGF-beta1 protein level in colon at 10 mg/kg, po qd after 5 days; conditions: C57Bl/6
# Mus musculus [8] = test: Antiinflammatory activity against trinitrobenzenesulfonic acid-induced colitis in human PXR expressing transgenic C57/BL6 mouse assessed as decrease in evidence of mucosal hemorrhage damage at 10 mg/kg, po qd administered 3 days before TNBS challenge measured after 7 days; format: functional, organism-based; set-up: dose 10 mg/kg; conditions: C57Bl/6; how it was run: as §3
# Mus musculus [9] = test: Antiinflammatory activity against trinitrobenzenesulfonic acid-induced colitis in human PXR expressing transgenic C57/BL6 mouse assessed as decrease in IL-12p70 protein level in colon at 10 mg/kg, po qd after 5 days; format: functional, organism-based; set-up: dose 10 mg/kg; conditions: C57Bl/6
# Mus musculus [10] = test: Antiinflammatory activity against trinitrobenzenesulfonic acid-induced colitis in human PXR expressing transgenic C57/BL6 mouse assessed as decrease in INF-gamma protein level in colon at 10 mg/kg, po qd after 5 days; format: functional, organism-based; set-up: dose 10 mg/kg; conditions: C57Bl/6
# Mus musculus [11] = test: Antiinflammatory activity against trinitrobenzenesulfonic acid-induced colitis in human PXR expressing transgenic C57/BL6 mouse assessed as decrease in weight loss at 10 mg/kg, po qd administered 3 days before TNBS challenge measured after 7 days; format: functional, organism-based; set-up: dose 10 mg/kg; conditions: C57Bl/6
# How it was run: (§4)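 Clinical read-outs in hPXR mice with TNBS colitis (0.5 mg/mouse intrarectally in 50% ethanol after a 16 h fast). Oral dosing at 10 mg/kg once daily (DMSO diluted in 1% methylcellulose) started 3 days before TNBS. Diarrhea was scored and body weight recorded, weight expressed as delta percentage versus the day before TNBS; sacrifice was 4 days after TNBS. n = 6–7.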
# Mus musculus [12] = test: Antiinflammatory activity against trinitrobenzenesulfonic acid-induced colitis in human PXR expressing transgenic C57/BL6 mouse assessed as decrease in presence of indurations in colon at 10 mg/kg, po qd administered 3 days before TNBS challenge measured after 7 days; format: functional, organism-based; set-up: dose 10 mg/kg; conditions: C57Bl/6; how it was run: as §3
# Mus musculus [13] = test: (§5) Antiinflammatory activity against trinitrobenzenesulfonic acid-induced colitis in human PXR expressing transgenic C57/BL6 mouse assessed as decrease in appearance of epithelial erosions in colon at 10 mg/kg, po qd administered 3 days before TNBS challenge measured after 7 days by haematoxylin/eosin staining; format: functional, organism-based; set-up: dose 10 mg/kg; conditions: C57Bl/6; how it was run: as §2
# Mus musculus [14] = test: Antiinflammatory activity against trinitrobenzenesulfonic acid-induced colitis in human PXR expressing transgenic C57/BL6 mouse assessed as decrease in edema of colon at 10 mg/kg, po qd administered 3 days before TNBS challenge measured after 7 days; format: functional, organism-based; set-up: dose 10 mg/kg; conditions: C57Bl/6; how it was run: as §3
# [15] = molecular target: T1, Nuclear receptor subfamily 1 group I member 2 (Homo sapiens, UniProt O75469); test: Transactivation of human PXR expressed in HepG2 cells after 18 hrs by luciferase reporter gene assay; format: cell-based
# T1 sequence (O75469 whole entry): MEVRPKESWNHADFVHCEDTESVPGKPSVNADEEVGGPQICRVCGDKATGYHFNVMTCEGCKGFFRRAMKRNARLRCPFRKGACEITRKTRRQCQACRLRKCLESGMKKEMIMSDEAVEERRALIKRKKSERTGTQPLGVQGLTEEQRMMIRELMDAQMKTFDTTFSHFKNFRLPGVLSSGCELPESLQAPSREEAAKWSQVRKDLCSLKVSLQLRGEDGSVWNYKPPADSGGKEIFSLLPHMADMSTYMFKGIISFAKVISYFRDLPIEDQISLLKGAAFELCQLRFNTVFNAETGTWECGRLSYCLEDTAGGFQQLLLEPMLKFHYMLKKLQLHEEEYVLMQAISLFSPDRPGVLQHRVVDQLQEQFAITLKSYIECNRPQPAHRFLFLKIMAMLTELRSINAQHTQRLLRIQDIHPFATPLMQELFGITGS
# How it was run: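 HepG2 cells were transiently transfected with pSG5-PXR, pSG5-RXR, pCMV-βgal and a CYP3A4-promoter luciferase reporter. 48 h after transfection, cells were stimulated for 18 h at 0.1, 1 and 10 μM. Luciferase was normalised to β-galactosidase; n = 4. Relative EC50 from n = 3.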
# Mus musculus [16] = test: Antiinflammatory activity against trinitrobenzenesulfonic acid-induced colitis in human PXR expressing transgenic C57/BL6 mouse assessed as decrease in occurrence of diarrhea at 10 mg/kg, po qd administered 3 days before TNBS challenge measured after 7 days; format: functional, organism-based; set-up: dose 10 mg/kg; conditions: C57Bl/6; how it was run: as §4
# Mus musculus [17] = test: Antiinflammatory activity against trinitrobenzenesulfonic acid-induced colitis in human PXR expressing transgenic C57/BL6 mouse assessed as increase in IL-10 protein level in colon at 10 mg/kg, po qd after 5 days by ELISA; format: functional, organism-based; set-up: dose 10 mg/kg; conditions: C57Bl/6; how it was run: as §1
# Mus musculus [18] = test: as §5, with “submucosal edema” for “epithelial erosions”; format: functional, organism-based; set-up: dose 10 mg/kg; conditions: C57Bl/6; how it was run: as §2
# Mus musculus [19] = test: Antiinflammatory activity against trinitrobenzenesulfonic acid-induced colitis in human PXR expressing transgenic C57/BL6 mouse assessed as decrease in MIP-1alpha protein level in colon at 10 mg/kg, po qd after 5 days; format: functional, organism-based; set-up: dose 10 mg/kg; conditions: C57Bl/6
# THP-1 = test: Inhibition of NF-kappaB p65 DNA binding activity in LPS-stimulated human THP1 cells at 10 uM after 3 hrs by electrophoretic mobility shift assay; format: cell-based
# How it was run: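 THP-1 cells were pretreated with compound (10 μM) or vehicle for 3 h, then LPS 1 μg/mL was added for 20 h. Nuclear extracts were incubated with biotinylated NF-κB probe for 20 min at room temperature, run on a 6% native gel and detected by chemiluminescence. Specificity was checked by cold-probe competition and p65 antibody supershift. Three independent experiments.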
smiles,measurement,setting,value
CO[C@H]1/C=C/O[C@@]2(C)Oc3c(C)c(O)c4c(O)c(c5c(nc6cc(C)ccn65)c4c3C2=O)NC(=O)/C(C)=C\C=C\[C@H](C)[C@H](O)[C@@H](C)[C@@H](O)[C@@H](C)[C@H](OC(C)=O)[C@@H]1C [RIFAXIMIN],Activity,Mus musculus [1],Active
same,Activity,Mus musculus [2],Active
same,Activity,Mus musculus [3],Active
same,Activity,Mus musculus [4],Active
same,Activity,Mus musculus [5],Active
same,Activity,Mus musculus [6],Active
same,Activity,Mus musculus [7],Active
same,Activity,Mus musculus [8],Active
same,Activity,Mus musculus [9],Active
same,Activity,Mus musculus [10],Active
same,Activity,Mus musculus [11],Active
same,Activity,Mus musculus [12],Active
same,Activity,Mus musculus [13],Active
same,Activity,Mus musculus [14],Active
same,EC50,[15],2200 nM
same,Activity,Mus musculus [16],Active
same,Activity,Mus musculus [17],Active
same,Activity,Mus musculus [18],Active
same,Activity,Mus musculus [19],Active
same,Activity,THP-1,Active
